Measured values collected from several papers.
Each line is one published result; the experiments were not run side by side.
Observed: cell growth or viability

COc1cc(C)cc2oc(-c3ccc(C(F)(F)F)cc3)cc(=O)c12  IC50 (HS27; MTT; 24 h): > 200 µM
COc1cccc2c1C(=O)c1c(O)c3c(c(O)c1C2=O)C[C@@](O)(C(=O)CO)C[C@@H]3O[C@H]1C[C@H](N)[C@H](O)[C@H](C)O1  IC50 (LLC-PK11; neutral red; 48 h): < 0.55 µg/mL
Oc1c(I)cc(Cl)c2cccnc12  IC50 (BEL-7404; MTT; 48 h): 65.1 µM
Oc1ccc(Nc2nc(-c3ccc(Cl)cc3)cs2)cc1  IC50 (FF2441; MTS; 48 h): > 100 µM
Oc1c(Br)cc(Br)c2cccnc12  IC50 (BEL-7404; MTT; 48 h): 68.1 µM
COc1ccc(-c2cc(=O)c3c(OC)cc(C)cc3o2)cc1  IC50 (HS27; MTT; 24 h): > 200 µM
C=CCn1c(-c2ccc(Cl)cc2)nc2ccc(C)cc21  IC50 (MDA-MB-231; MTT): 30.1 µM
C/C=C(/C)C(=O)OC[C@H]1[C@@H](Cc2ccc(C(F)(F)F)cc2)CO[C@@H]1c1ccccc1  IC50 (rat VSMC; resazurin; 48 h): 4.2 µM
Cc1ccc2nc(-c3cccnc3)[nH]c2c1  IC50 (MDA-MB-231; MTT; 48 h): 89 µM
Nc1ncc(-c2cnn(C3CCNCC3)c2)cc1-c1nnc(CC2CC2)o1  IC50 (CMK; trypan blue; 72 h): 0.653 µM
COc1cc(C)c(-c2c(C)cc(OC)c3c(=O)cc(-c4ccccc4Br)oc23)c2oc(-c3ccccc3Br)cc(=O)c12  IC50 (HS27; MTT; 24 h): > 200 µM
COC(=O)CN=c1scc(-c2ccccc2)n1-c1ccccc1OC  IC50 (Panc 04.03; MTT; 72 h): 52.2 µM
c1ccc(-c2ccccn2)nc1  IC50 (BEL-7404; MTT; 48 h): > 50 µM
CC(=O)c1ccc(/N=N/c2cc(/C=C/C(=O)O)ccc2O)cc1  IC50 (A-375; MTT): > 50 µM
COc1ccc(-c2nc3ccccc3n2Cc2ccccc2)cc1OC  IC50 (MDA-MB-231; MTT): 27.1 µM
Cl.Oc1cccc2c1[nH]c1c(C3=CC4(O)CC/C=C\CCCCN5CCC3C3(CC6/C=C\CCCCN6C43)C5)nccc12 (single isomer, unassigned; (+))  IC50 (LLC-PK11; neutral red; 48 h): 1.85 µg/mL
COc1cc(C)cc2oc(-c3ccc(Br)cc3)cc(=O)c12  IC50 (HS27; MTT; 24 h): > 200 µM
CCCCC[C@H](O)CC(=O)CCc1ccc(O)c(OC)c1  IC50 (MRC5; SRB): 303 µM
COC(=O)CN=c1scc(-c2ccccc2)n1-c1ccc(C)cc1  IC50 (SiHa; MTT; 72 h): 6.17 µM
COc1cc(OC)c2c(=O)cc(-c3cccc(Br)c3)oc2c1  IC50 (HS27; MTT; 24 h): 128 µM
COc1ccc(C(=O)O[C@@H]2CN3Cc4c(cc5c(c4OC)OCO5)[C@@]24C=C[C@H](OC)C[C@@H]34)cc1OC  IC50 (MRC5; WST-1): 6.1 µM
Fc1ccc(-c2nc3ccccc3[nH]2)cc1  IC50 (MDA-MB-231; MTT; 48 h): > 100 µM
O=C(O)/C=C/c1ccc(O)cc1  IC50 (A-375; MTT): > 50 µM
Fc1cccc(Cl)c1-c1nc2ccccc2[nH]1  IC50 (MDA-MB-231; MTT; 48 h): 69 µM
C/C=C(/C)C(=O)OC[C@H]1[C@@H](Cc2ccc(C(F)(F)F)cc2)CO[C@@H]1c1ccc(OC)c(OC)c1  IC50 (rat VSMC; resazurin; 48 h): 20.1 µM
COc1cc(OC)c2c(=O)cc(-c3ccccc3Br)oc2c1  IC50 (HS27; MTT; 24 h): > 200 µM
Cc1ccc2nc(-c3ccc([N+](=O)[O-])cc3)n(Cc3ccccc3Cl)c2c1  IC50 (MDA-MB-231; MTT): 28.5 µM
COC(=O)CN=c1scc(-c2ccccc2)n1-c1ccc(Cl)cc1  IC50 (Panc 04.03; MTT; 72 h): 52.1 µM
COc1cc(C)c(-c2c(C)cc(OC)c3c(=O)cc(-c4ccc(N(C)C)cc4)oc23)c2oc(-c3ccc(N(C)C)cc3)cc(=O)c12  IC50 (HS27; MTT): 180 µM
Oc1c(I)cc(I)c2cccnc12  IC50 (BEL-7404; MTT; 48 h): > 100 µM
COC(=O)CN=c1scc(-c2ccccc2)n1-c1ccc(OC)cc1  IC50 (Panc 04.03; MTT; 72 h): 75.2 µM
COc1cc(C)c(-c2c(C)cc(OC)c3c(=O)cc(-c4ccccc4)oc23)c2oc(-c3ccccc3)cc(=O)c12  IC50 (HS27; MTT; 24 h): > 200 µM
Cc1ccc2nc(-c3ccco3)n(Cc3ccccc3)c2c1  IC50 (MDA-MB-231; MTT): 60.5 µM
COc1ccc([C@H]2OC[C@H](Cc3ccc(C(C)(C)C)cc3)[C@@H]2CO)cc1OC  IC50 (rat VSMC; resazurin; 48 h): 5 µM
COC(=O)CN=c1scc(-c2ccccc2)n1-c1ccccc1[N+](=O)[O-]  IC50 (SiHa; MTT; 72 h): 6.78 µM
O=C(Nc1ccc2[nH]nc(-c3ccncc3)c2c1)[C@@H]1CCN(CC(=O)N2CCN(c3ccc(-c4ncccn4)cc3)CC2)C1  IC50 (A-375; resazurin; 96 h): 0.037 µM
Clc1ccc(-c2nc3ccccc3[nH]2)cc1  IC50 (MDA-MB-231; MTT; 48 h): > 100 µM
COC(=O)CN=c1scc(-c2ccccc2)n1-c1ccccc1C  IC50 (Panc 04.03; MTT; 72 h): > 100 µM
Nc1nc(Nc2ccc3c(c2)CC[C@@H](N2CCCC2)CC3)nn1-c1cc2c(nn1)-c1ccccc1CCC2  IC50 (CMK; trypan blue; 72 h): 2.24 µM
